# Results as given in the M2OR odorant receptor database.
# Biological target: T1, UniProt Q8VGC6
# T1 sequence (whole entry): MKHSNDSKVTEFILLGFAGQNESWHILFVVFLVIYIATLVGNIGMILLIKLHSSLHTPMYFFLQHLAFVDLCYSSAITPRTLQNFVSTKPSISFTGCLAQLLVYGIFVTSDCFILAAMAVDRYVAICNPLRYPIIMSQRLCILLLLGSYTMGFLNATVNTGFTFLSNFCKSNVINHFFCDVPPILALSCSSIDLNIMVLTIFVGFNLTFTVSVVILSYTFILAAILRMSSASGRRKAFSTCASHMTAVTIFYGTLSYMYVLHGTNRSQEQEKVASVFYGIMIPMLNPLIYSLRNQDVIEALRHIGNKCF
# Conditions: stereoisomer not certain
# Method in brief: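 Whether a receptor–molecule pair is responsive (active) rests on the original authors' judgment that its measured signal was statistically different from baseline. Pairs without that judgment are non-responsive (inactive). Sources used varied assay methods, commonly transient luciferase assays in mammalian cell lines.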
# 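Also: active if original authors judged signal statistically different from baseline.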
row,SMILES,odorant receptor agonist call
1,CC(O)c1ccccc1 (configuration not stated),inactive
2,O=c1ccc2ccccc2o1,inactive
3,CC(C)CN,inactive
4,CCCCCC=O,inactive
5,Cc1nccnc1C,inactive
6,CCCCCCCO,active
7,O=C1CCOc2ccccc21,inactive
8,CCCCCCOC(C)=O,inactive
9,CC1=CCC2CC1C2(C)C (configuration not stated),inactive
10,O=C(c1ccccc1)c1ccccc1,inactive
11,CC(C)C12CCC(C)(CC1)O2,inactive
12,CCCCCCCCC(=O)O,active
13,O=C(Cl)CCCCCCCC(=O)Cl,inactive
14,CCCC(=O)OC,inactive
15,CC12CCC(CC1=O)C2(C)C (configuration not stated),inactive
16,CCC=O,inactive
17,CCCCCCCCO,active
18,OCc1ccccc1,inactive
19,CCCCC(C)=O,inactive

row,SMILES,odorant receptor agonist call
1,CCCCCCCCCS,active
2,CCCCCCCCCC(=O)[O-].[H+],active
3,CCCCCCO,inactive
4,CCCC(=O)OCC,inactive
5,CC(=O)OCc1ccccc1,active
6,C=CCCCCCC,inactive
7,CCOc1ccccc1,inactive
8,CCCCCCCCCO,active
9,CCCCCCC(C)=O,active
10,CCCCOC=O,inactive
11,CCCCCC(C)(C)O,inactive
12,CC(C)=CCCC(C)CC=O (configuration not stated),inactive
13,CC(C)=CC1CC(C)CCO1 (configuration not stated),inactive
14,CCC(=O)OC,inactive
15,CCCOC(=O)CCC,inactive
16,CCCCCOC(=O)CCCCC,inactive
17,CCCCOC,inactive
18,CCC(=O)OC(C)(C)C,inactive
